Molecules are shown by their SMILES. Converted amounts (≈) assume the structure as drawn.

The values below come from ChEMBL document CHEMBL2321840, “Synthesis and structure-activity relationships of indazole arylsulfonamides as allosteric CC-chemokine receptor 4 (CCR4) antagonists” (J Med Chem, 2013).

One series relates to Rattus norvegicus. As to the kind of experiment: Toxicity in rat administered for 7 days. The format is organism-based. The settings on record: in vivo, 168 h.
Series [1] in a line: Plasma protein binding in CD rat by equilibrium dialysis technique. Format: ADME, cell-free. The conditions noted are these: read-out: PPB. The method, boiled down: (§1)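 Rapid equilibrium dialysis in CD rat, beagle dog or human plasma, with compound at a nominal 1 μg/mL; n = 3.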
A short description of series [2]: Plasma protein binding in Beagle dog by equilibrium dialysis technique. Format: ADME, cell-free, Canis lupus familiaris. The conditions noted are these: read-out: PPB. The method, boiled down:
as §1
In general terms: In equilibrium dialysis free small molecules cross a membrane that holds back macromolecules.

The species entered for the next series is Oryctolagus cuniculus. The experiment in a line: Cardiotoxicity in rabbit assessed as effect on conduction. Format: toxicity.
The next series deals with HepG2. As to the kind of experiment: Cytotoxicity in human HepG2 cells assessed as effect on mitochondria. Format: cell-based.
The subject of another series is Salmonella typhimurium. The experiment in a line: Genotoxicity in Salmonella typhimurium by Ames test. The format is toxicity, organism-based. The settings on record: salmonella enterica subsp. enterica serovar typhimurium. (The Ames test uses bacterial strains that need an amino acid and regain growth without it when mutated back.)
Series [3] addresses T1, Solute carrier organic anion transporter family member 1B1 (Homo sapiens, UniProt Q9Y6L6).
T1 sequence (Q9Y6L6 whole entry): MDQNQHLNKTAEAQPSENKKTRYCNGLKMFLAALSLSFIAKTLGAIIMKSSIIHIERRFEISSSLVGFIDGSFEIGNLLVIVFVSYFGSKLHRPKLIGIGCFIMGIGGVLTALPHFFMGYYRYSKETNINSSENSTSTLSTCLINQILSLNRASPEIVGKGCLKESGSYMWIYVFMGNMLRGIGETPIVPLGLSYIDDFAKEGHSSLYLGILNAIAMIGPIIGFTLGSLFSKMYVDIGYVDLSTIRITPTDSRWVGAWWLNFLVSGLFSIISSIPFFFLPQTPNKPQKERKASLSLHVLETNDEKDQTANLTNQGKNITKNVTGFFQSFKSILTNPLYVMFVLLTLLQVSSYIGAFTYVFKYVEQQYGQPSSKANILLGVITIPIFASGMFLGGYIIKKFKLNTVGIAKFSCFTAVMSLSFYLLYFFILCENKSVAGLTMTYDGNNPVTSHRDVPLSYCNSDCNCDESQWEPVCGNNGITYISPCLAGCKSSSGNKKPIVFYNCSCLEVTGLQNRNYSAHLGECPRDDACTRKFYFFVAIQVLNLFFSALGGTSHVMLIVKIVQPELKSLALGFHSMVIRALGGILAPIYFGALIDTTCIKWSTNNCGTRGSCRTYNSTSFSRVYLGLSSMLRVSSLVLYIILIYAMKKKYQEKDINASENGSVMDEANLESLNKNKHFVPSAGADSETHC
As to the kind of experiment: Antagonist activity at OATP1B1 (unknown origin) by [35S]GTPgammaS binding assay. Format: functional. A general note: GTPγS is a poorly hydrolysed GTP analogue; its binding reports G protein activation.

The target of series [4] is C-X-C chemokine receptor type 4 (Homo sapiens, UniProt P61073). As to the kind of experiment: Antagonist activity at CXCR4 receptor (unknown origin) by [35S]GTPgammaS binding assay. Format: functional.
Chain of C-X-C chemokine receptor type 4 (P61073 whole entry): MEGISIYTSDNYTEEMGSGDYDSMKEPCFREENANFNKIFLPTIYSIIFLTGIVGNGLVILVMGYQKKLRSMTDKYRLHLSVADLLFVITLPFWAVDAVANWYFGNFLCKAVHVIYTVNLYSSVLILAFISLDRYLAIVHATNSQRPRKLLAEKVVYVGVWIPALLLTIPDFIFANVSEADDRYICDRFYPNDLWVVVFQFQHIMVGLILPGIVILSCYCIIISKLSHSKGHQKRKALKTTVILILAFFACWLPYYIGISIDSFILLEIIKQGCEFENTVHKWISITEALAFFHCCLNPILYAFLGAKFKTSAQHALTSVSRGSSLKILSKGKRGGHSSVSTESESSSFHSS
Series [5] concerns the target T2, C-C chemokine receptor type 10 (Homo sapiens, UniProt P46092).
T2 sequence (P46092 whole entry): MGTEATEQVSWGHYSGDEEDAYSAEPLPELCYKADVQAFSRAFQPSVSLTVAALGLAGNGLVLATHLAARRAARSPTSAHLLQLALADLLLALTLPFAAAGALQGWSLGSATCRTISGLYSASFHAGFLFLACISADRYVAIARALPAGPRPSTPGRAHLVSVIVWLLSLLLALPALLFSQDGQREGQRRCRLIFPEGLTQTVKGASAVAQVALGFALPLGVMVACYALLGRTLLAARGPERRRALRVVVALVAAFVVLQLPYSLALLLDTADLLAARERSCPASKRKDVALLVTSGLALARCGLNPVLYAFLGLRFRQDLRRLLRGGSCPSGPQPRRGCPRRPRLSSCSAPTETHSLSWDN
The experiment in a line: Antagonist activity at CCR10 receptor (unknown origin) by [35S]GTPgammaS binding assay. Format: functional.

In series [6] the target is T3, C-C chemokine receptor type 1 (Homo sapiens, UniProt P32246).
T3 sequence (P32246 whole entry): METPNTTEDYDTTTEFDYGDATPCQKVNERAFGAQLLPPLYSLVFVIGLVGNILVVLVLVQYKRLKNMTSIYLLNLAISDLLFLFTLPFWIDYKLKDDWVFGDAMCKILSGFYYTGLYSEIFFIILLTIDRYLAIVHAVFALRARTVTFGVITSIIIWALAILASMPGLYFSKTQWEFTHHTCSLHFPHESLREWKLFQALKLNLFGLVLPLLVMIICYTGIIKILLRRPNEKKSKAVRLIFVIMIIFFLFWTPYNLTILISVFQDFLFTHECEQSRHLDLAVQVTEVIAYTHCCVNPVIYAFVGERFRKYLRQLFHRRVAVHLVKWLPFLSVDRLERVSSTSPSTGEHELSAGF
As to the kind of experiment: Antagonist activity at CCR1 receptor (unknown origin) by [35S]GTPgammaS binding assay. The format is functional.

The nature of series [7]: Oral bioavailability in CD rat at 30 mg/kg administered as suspension. The format is ADME, organism-based. The conditions noted are these: in vivo.
A short description of series [8]: Equilibrium solubility of the compound in Britton-Robinson buffer at pH 7 after 24 hrs by HPLC analysis. Format: physicochemical. The method, boiled down: (§2)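 Solid compound was equilibrated 24 h in Britton–Robinson buffer at the stated pH. Dissolved compound was quantified by HPLC.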
The nature of series [9]: Equilibrium solubility of the compound in Britton-Robinson buffer at pH 2 after 24 hrs by HPLC analysis. The format is physicochemical. The method, boiled down: as §2
Series [10] is described as follows: Equilibrium solubility of the compound in saline after 24 hrs by HPLC analysis. Format: physicochemical. The method, boiled down: (§3)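 Solid compound was equilibrated 24 h in the stated medium: water, SGF pH 1.6, FeSSIF pH 6.5, FaSSIF pH 6.5 or saline. Dissolved compound was quantified by HPLC.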
The nature of series [11]: Equilibrium solubility of the compound in fasted-state simulated intestinal fluid at pH 6.5 after 24 hrs by HPLC analysis. Format: physicochemical. The method, boiled down:
as §3

Series [12] is described as follows: Equilibrium solubility of the compound in water after 24 hrs by HPLC analysis. The format is physicochemical. The method, boiled down:
as §3

Series [13] in a line: Plasma protein binding in human by equilibrium dialysis technique. The format is ADME, cell-free. The settings on record: read-out: PPB (converted). The method, boiled down: as §1
Series [14] can be described thus: Kinetic solubility of the compound by chemiluminescent nitrogen detection assay. The conditions noted are these: read-out: Kinetic_solubility. The format is physicochemical.
Series [15] can be described thus: Lipophilicity, log D of the compound by chromatographic analysis. The format is physicochemical. The method, boiled down: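 Chromatographic log D measured at pH 7.4.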
For series [16], the target named is T4, C-C chemokine receptor type 4 (Homo sapiens, UniProt P51679).
T4 sequence (P51679 whole entry): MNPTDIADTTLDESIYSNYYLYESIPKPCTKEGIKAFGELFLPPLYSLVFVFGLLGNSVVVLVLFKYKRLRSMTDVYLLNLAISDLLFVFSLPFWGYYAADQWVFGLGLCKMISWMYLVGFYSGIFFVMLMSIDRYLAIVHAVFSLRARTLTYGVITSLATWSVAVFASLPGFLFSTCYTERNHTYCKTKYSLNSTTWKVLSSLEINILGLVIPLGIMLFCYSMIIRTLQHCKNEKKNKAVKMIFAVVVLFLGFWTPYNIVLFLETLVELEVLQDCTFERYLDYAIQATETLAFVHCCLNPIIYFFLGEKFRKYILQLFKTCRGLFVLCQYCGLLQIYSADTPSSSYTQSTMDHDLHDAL
The experiment in a line: Antagonist activity at human recombinant CCR4 receptor expressed in CHO cell membranes by [35S]GTPgammaS binding assay. The format is functional.

Consider `COc1cccc2c1c(NS(=O)(=O)c1ccc(Cl)s1)nn2Cc1cccc(CNC(=O)C(C)(C)O)c1`, for which the Activity result in the series on Rattus norvegicus, in the series listed under Oryctolagus cuniculus, in the series on HepG2 and in the series on Salmonella typhimurium was “Non-toxic” each time. Further, the fraction unbound in [1] is at most 0.01; in series [2] it was at most 0.01; in series [13], 0.01. In addition, the IC50 is 398 nM in series [3]; over 10000 nM in series [4]; over 10000 nM in series [5]; over 10000 nM in series [6]; 39.8 nM in [16]. Further, in series [7], the bioavailability came out at 101%. Also, the solubility (thermodynamic) at 24 h in [8] was 10 µg/mL (≈ 18.2 µM); in series [9] it was 3 µg/mL (≈ 5.46 µM); in series [10] it was 73 µg/mL (≈ 133 µM); in series [11], 10 µg/mL (≈ 18.2 µM); in [12] it was 57 µg/mL (≈ 104 µM). Moreover, in series [14], the solubility kinetic is at least 162 µg/mL. In [15], this molecule registered a chromatographic logD of 4.3.

The IC50 is the concentration that inhibits the measured activity by half. For orientation: thermodynamic solubility means the concentration in solution at equilibrium with solid. A word on the chromatographic logD: it is lipophilicity estimated from chromatographic retention. Read a high chromatographic logD as a more lipophilic compound.
